Most compounds without a hit are left out; they make up all but 2.7% or so of the library.
GSTO1 counter: inhibitors of recombinant GSTO1, primary screen, counter-screen for RBBP9 inhibitor project, biochemical, fluorescence polarization. activity-based probe fluorescence polarization. inhibition, % at 5.96 µM. hit rate 1.1% among 300,000. AID 1974, 2009;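 active = inhibition above the campaign mean inhibition plus 3 SD, cut at about 35% in these data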;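 also: 0% = GSTO1-1 with DMSO and 100% = wells lacking GSTO1-1 enzyme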
PRMT1 FP inh: PRMT1 methyltransferase inhibitors, primary screen, biochemical, fluorescence polarization; recombinant PRMT1, activity-based probe fluorescence polarization; inhibition, % at 2.79 µM; hit rate 1.3% among 370,000;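 active = inhibition above about 21% made by adding two undisclosed values, limit read from the data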
Target sequence (Q99873 whole entry, looked up): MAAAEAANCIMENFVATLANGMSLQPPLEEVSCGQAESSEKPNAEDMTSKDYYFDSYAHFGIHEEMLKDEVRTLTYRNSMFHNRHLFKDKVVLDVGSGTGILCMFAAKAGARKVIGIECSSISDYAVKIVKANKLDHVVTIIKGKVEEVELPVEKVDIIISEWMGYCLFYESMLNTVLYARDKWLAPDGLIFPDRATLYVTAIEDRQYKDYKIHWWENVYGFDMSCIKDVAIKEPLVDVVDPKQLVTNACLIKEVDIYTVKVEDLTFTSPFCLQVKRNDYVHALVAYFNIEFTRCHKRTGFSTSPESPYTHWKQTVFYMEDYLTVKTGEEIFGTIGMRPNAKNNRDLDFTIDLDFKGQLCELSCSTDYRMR
PAD4 inh: human PAD4 inhibitors, primary screen, biochemical, fluorescence polarization, 1536-well format; recombinant PAD4, RCA probe fluorescence polarization; inhibition, % at 6.36 µM; hit rate 0.41% among 330,000; AID 485272, 2010;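 active = percent inhibition above a cutoff equal to the mean of all tested compounds plus 3 SD, cut at about 15% in these data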;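 also: 0% = PAD4 with RCA probe and DMSO and 100% = probe without PAD4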
RBBP9 inhibitor: human RBBP9 inhibitors, primary screen, biochemical, fluorescence polarization, FP-Rh probe, HTS. Serine hydrolase RBBP9 (Homo sapiens), O75884. recombinant RBBP9. inhibition, % at 7.94 µM. hit rate 0.2% among 220,000. AID 1515, 2009;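 active = inhibition above the campaign mean of all tested compounds plus 3 SD, cut at about 14% in these data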;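 also: plate controls were DMSO wells with RBBP9 for no effect and wells lacking RBBP9 protein for full effect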
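System: RBBP9 protein / Buffer or medium: Tris/NaCl buffer pH 8.0 with 0.1% Pluronic / Probe or stimulus: Serine-hydrolase probe FP-Rh, 375 nM pre-mixing / Dosing: 7.94 µM single dose, 0.794% DMSO / Times: enzyme-compound preincubation 30 min, then probe labeling 45 min, 25 °C / Technique: fluorescence polarization (mP), excitation 525 nm, emission 598 nm / Replication: singlicate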
SIAE inh: human SIAE inhibitors, primary screen, biochemical, fluorescence polarization, FP-Rh probe, 1536-well HTS | SIAE FP-Rh probe binding | inhibition, % at 9.66 µM | hit rate 0.69% among 370,000 | AID 1053197, 2014;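 active = inhibition above a cutoff: mean of compounds within the control limits plus 3 SD of those, cut at about 17% in these data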;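 also: 0% = plate median of compound wells and 100% = probe without SIAE protein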
PRMT1 confirm: PRMT1 methyltransferase inhibitors, confirmation, biochemical, fluorescence polarization, triplicate; shares compounds with PRMT1 FP inh; recombinant His-PRMT1, activity-based probe fluorescence polarization; inhibition, % at 2.79 µM; hit rate 42% among 3,300; AID 687036, 2013;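 active = mean inhibition across replicates above the hit cutoff derived for the earlier primary screen, cut at about 22% in these data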
SIAE confirm: human SIAE inhibitors, retest, confirmation, biochemical, fluorescence polarization, FP-Rh probe, triplicate; shares compounds with SIAE inh; SIAE FP-Rh activity-based probe; inhibition, % at 9.66 µM; hit rate 13% among 2,300; AID 1117263, 2014;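 active = mean inhibition of the replicates above the hit cutoff set in the primary screen, cut at about 17% in these data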;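 also: 0% = SIAE with DMSO and probe and 100% = probe without SIAE; inhibitors lower polarization as more probe stays unbound to SIAE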
* hit, by the source's call; . = no result shown.

SMILES	GSTO1 counter	PRMT1 FP inh	PAD4 inh	RBBP9 inhibitor	SIAE inh	PRMT1 confirm	SIAE confirm
COc1cc(C=Cc2nnc3c4ccccc4cnn23)cc(OC)c1OC	.	-5	.	.	0	.	.
Cc1ccc(S(=O)(=O)Nc2nc3ccccc3nc2NCc2ccco2)cc1	3	33*	9	13	23*	9	2
CCC(C(=O)O)N1C(=O)/C(=C/c2cccn2C)SC1=S (stereo not drawn)	0	-31	-11	3	1	.	.
O=C1CC(c2ccccc2)c2ccccc21 (stereo not drawn)	5	-1	-1	-4	1	.	.
Cc1cccc(Cn2nnc3c2C(=O)c2ccccc2C3=O)c1	24	0	-5	3	5	.	.
COCCN(C(=O)c1cc(-c2ccco2)nc2ccccc12)c1c(N)n(Cc2ccccc2)c(=O)[nH]c1=O	.	83*	-1	.	42*	9	2
CCOC(=O)C1=Nc2cccc3c(O)ccc1c23	.	75*	.	.	30*	80*	18*
COc1ccc(Br)cc1C1Nc2cccc3cccc(c23)N1	4	2	-9	.	2	.	.
Nc1c(C(=O)Nc2ccccc2)sc2nc(-c3ccco3)ccc12	8	52*	-4	11	30*	40*	5
Cc1cc(C(=O)Nc2ccc(Nc3ccccc3)cc2)ccc1[N+](=O)[O-]	7	28*	-1	.	19*	6	19*
CC1=CC(=O)C=CC1=Nc1ccc(N(C)C)cc1	.	67*	.	.	17*	41*	12
O=C(CCNC(=O)c1ccccc1)Oc1ccc([N+](=O)[O-])cc1	-3	-2	-1	-7	0	.	.
CCCCCCn1c(=O)[nH]c2nc3cc(N)c(C)cc3nc2c1=O	.	132*	.	0	18*	123*	9
COC(=O)C1=C(O)/C(=C\c2ccc(CNS(=O)(=O)c3ccc(Cl)cc3)o2)N=C1C	9	56*	-2	3	22*	15	-5
Cc1ccc(NC(=S)Nc2cc(C(=O)O)ccc2N2CC3CC(C2)c2cccc(=O)n2C3)cc1C (stereo not drawn)	-1	2	-2	1	9	.	.
CCNc1ccc(Br)cc(C(=O)/C=C/c2ccccc2Cl)c1=O	30	33*	0	0	22*	18	10
CCn1c(SCC(=O)Nc2cccc(OC)c2)nnc1-c1ccc(Cl)cc1	5	-5	-6	1	-3	.	.
CCCNC(=O)c1ccc(N2CCC3(CC2)CC(c2cccc(Br)c2)=NO3)c(NC(=O)c2cccc(OC)c2)c1	-11	1	-3	.	-20	.	.
CN(C)/C=C1\C=C2C(=O)c3ccccc3N2C1=O	9	111*	8	11	21*	54*	38*
C/C(=N/Nc1ccnc2cc(Cl)ccc12)c1ccc(O)cc1	-8	37*	0	.	37*	1	15
CCOC(=O)/C=C1\SC(C)C(=O)N1CC(=O)N(CCC#N)c1ccccc1 (stereo not drawn)	.	1	3	.	8	.	.
CN(C)c1ccc2nc3ccc(=O)cc-3sc2c1	.	60*	.	.	82*	35*	68*
CCOC(=O)C1=C(O)/C(=C\c2ccc(CNS(=O)(=O)c3ccc(Br)cc3)o2)N=C1C	19	34*	-3	-1	18*	15	5
CN(C(=O)CSc1ccc2c(c1)OCCO2)c1ccccc1	.	7	-2	.	2	.	.
Cc1nnc(C)n1/N=C/c1cccc([N+](=O)[O-])c1	3	2	3	-2	-1	.	.
CCN(CC)CCCC(C)Nc1c2ccc(Cl)cc2nc2ccc(OC)cc12 (stereo not drawn)	.	.	.	-1	.	.	.

Screens as filed in PubChem BioAssay.
